# Assay results as given in paper PMC11001196 (Microbial Biotechnology, 2024).
# Read-outs that look alike come from different tables or passages of the source.
# Tests used:
# [1] = test system: FS6; assay: spectrophotometric kinetics, Lineweaver-Burk; type: biochemical, metagenome; details: pH 5.5, 25 °C, HAM poly-buffer
# Method in brief: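 Purified metagenome-derived acid phosphatase (imidazole-gradient eluted, dialysed into MES/HEPES/acetate buffer with 150 mM NaCl) at 0.1-1 µM in 0.1 mL HAM poly-buffer (40 mM HEPES, 40 mM acetic acid, 40 mM MES). […] at 0 to 0.22 mM; hydrolysis followed spectrophotometrically. Vmax and Km derived from Michaelis–Menten analysis and Lineweaver–Burk double-reciprocal plots.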
# [2] = target: FS6 acid phosphatase (class C acid phosphatase, histidine-tagged recombinant FS6); assay: AUC
compound,measurement,setting,value
Nc1ncnc2c1ncn2[C@@H]1O[C@H](COP(=O)(O)O)[C@@H](O)[C@H]1O [adenosine 5'-monophosphate],Km,[1]; read-out: AMP-5’ / Km,180 ± 70 µM
"FS6 acid phosphatase (class C acid phosphatase, histidine-tagged recombinant FS6) (enzyme)",stoichiometry N,[2],10
Nc1nc2c(ncn2[C@@H]2O[C@H](COP(=O)(O)O)[C@@H](O)[C@H]2O)c(=O)[nH]1 [guanosine 5'-monophosphate],Km,[1]; read-out: GMP-5’ / Km,220 ± 20 µM
O=c1ccn([C@@H]2O[C@H](COP(=O)(O)O)[C@@H](O)[C@H]2O)c(=O)[nH]1 [uridine 5'-monophosphate],Km,[1]; read-out: UMP-5’ / Km,180 ± 130 µM
O=[N+]([O-])c1ccc(OP(=O)(O)O)cc1 [p-nitrophenyl phosphate],Km,[1]; read-out: pNPP / Km,40 ± 10 µM
